Test results from ChEMBL document CHEMBL4325889, “Natural products hybrids: 3,5,4'-Trimethoxystilbene-5,6,7-trimethoxyflavone chimeric analogs as potential cytotoxic agents against diverse human cancer cells” (Eur J Med Chem, 2019).

Legend:
Type in all cases: functional
CCRF-CEM = assay: Growth inhibition of human CCRF-CEM cells at 10 uM after 48 hrs by SRB assay relative to control; details: read-out: GI
Summary of the method: (§1)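 Screened at the National Cancer Institute by the standard NCI protocol using the sulforhodamine B assay, which measures cellular protein. Single dose of 10 µM. Result is percent growth inhibition; values above 100% mean cell number fell below the initial population. Values are the average of duplicates.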

K562 = assay: Growth inhibition of human K562 cells at 10 uM after 48 hrs by SRB assay relative to control; details: K562, 48 h, read-out: GI; summary of the method: as §1
MOLT-4 = assay: Growth inhibition of human MOLT4 cells at 10 uM after 48 hrs by SRB assay relative to control; details: MOLT-4, 48 h, read-out: GI; summary of the method: as §1
RPMI-8226 = assay: Growth inhibition of human RPMI8226 cells at 10 uM after 48 hrs by SRB assay relative to control; details: RPMI-8226, 48 h, read-out: GI; summary of the method: as §1
SR = assay: Growth inhibition of human SR cells at 10 uM after 48 hrs by SRB assay relative to control; details: read-out: GI
Summary of the method: (§2)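 NCI screen against its human cancer cell line panel by the standard NCI protocol, SRB protein stain. Single dose of 10 μM. Percent growth inhibition versus control; values above 100% mean the cell population fell below the starting number. Each value is the mean of duplicates.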

A549 = assay: Growth inhibition of human A549 cells at 10 uM after 48 hrs by SRB assay relative to control; details: A549, 48 h, read-out: GI; summary of the method: as §1
HOP-62 = assay: Growth inhibition of human HOP62 cells at 10 uM after 48 hrs by SRB assay relative to control; details: HOP-62, 48 h, read-out: GI; summary of the method: as §1
NCI-H226 = assay: Growth inhibition of human NCI-H226 cells at 10 uM after 48 hrs by SRB assay relative to control; details: NCI-H226, 48 h, read-out: GI; summary of the method: as §1
NCI-H23 = assay: Growth inhibition of human NCI-H23 cells at 10 uM after 48 hrs by SRB assay relative to control; details: NCI-H23, 48 h, read-out: GI; summary of the method: as §1
NCI-H460 = assay: Growth inhibition of human NCI-H460 cells at 10 uM after 48 hrs by SRB assay relative to control; details: NCI-H460, 48 h, read-out: GI; summary of the method: as §1
NCI-H522 = assay: Growth inhibition of human NCI-H522 cells at 10 uM after 48 hrs by SRB assay relative to control; details: NCI-H522, 48 h, read-out: GI; summary of the method: as §1
HCC 2998 = assay: Growth inhibition of human HCC2998 cells at 10 uM after 48 hrs by SRB assay relative to control; details: HCC 2998, 48 h, read-out: GI; summary of the method: as §1
HCT-15 = assay: Growth inhibition of human HCT15 cells at 10 uM after 48 hrs by SRB assay relative to control; details: HCT-15, 48 h, read-out: GI; summary of the method: as §1
KM12 = assay: Growth inhibition of human KM12 cells at 10 uM after 48 hrs by SRB assay relative to control; details: KM12, 48 h, read-out: GI; summary of the method: as §1
SW-620 = assay: Growth inhibition of human SW620 cells at 10 uM after 48 hrs by SRB assay relative to control; details: SW-620, 48 h, read-out: GI; summary of the method: as §2
SNB-19 = assay: Growth inhibition of human SNB19 cells at 10 uM after 48 hrs by SRB assay relative to control; details: SNB-19, 48 h, read-out: GI; summary of the method: as §2
SNB-75 = assay: Growth inhibition of human SNB75 cells at 10 uM after 48 hrs by SRB assay relative to control; details: SNB-75, 48 h, read-out: GI; summary of the method: as §2
Malme-3M = assay: Growth inhibition of human MALME-3M cells at 10 uM after 48 hrs by SRB assay relative to control; details: read-out: GI; summary of the method: as §1
MDA-MB-435 = assay: Growth inhibition of human MDA-MB-435 cells at 10 uM after 48 hrs by SRB assay relative to control; details: MDA-MB-435, 48 h, read-out: GI; summary of the method: as §1
SK-MEL-28 = assay: Growth inhibition of human SK-MEL-28 cells at 10 uM after 48 hrs by SRB assay relative to control; details: SK-MEL-28, 48 h, read-out: GI; summary of the method: as §1
SK-MEL-5 = assay: Growth inhibition of human SK-MEL-5 cells at 10 uM after 48 hrs by SRB assay relative to control; details: SK-MEL-5, 48 h, read-out: GI; summary of the method: as §1
UACC-257 = assay: Growth inhibition of human UACC257 cells at 10 uM after 48 hrs by SRB assay relative to control; details: UACC-257, 48 h, read-out: GI; summary of the method: as §2
UACC-62 = assay: Growth inhibition of human UACC62 cells at 10 uM after 48 hrs by SRB assay relative to control; details: UACC-62, 48 h, read-out: GI; summary of the method: as §2
OVCAR-3 = assay: Growth inhibition of human OVCAR3 cells at 10 uM after 48 hrs by SRB assay relative to control; details: OVCAR-3, 48 h, read-out: GI; summary of the method: as §1
OVCAR-4 = assay: Growth inhibition of human OVCAR4 cells at 10 uM after 48 hrs by SRB assay relative to control; details: OVCAR-4, 48 h, read-out: GI; summary of the method: as §1
OVCAR-8 = assay: Growth inhibition of human OVCAR8 cells at 10 uM after 48 hrs by SRB assay relative to control; details: OVCAR-8, 48 h, read-out: GI; summary of the method: as §1
786-0 = assay: Growth inhibition of human 786-0 cells at 10 uM after 48 hrs by SRB assay relative to control; details: 786-0, 48 h, read-out: GI; summary of the method: as §1
ACHN = assay: Growth inhibition of human ACHN cells at 10 uM after 48 hrs by SRB assay relative to control; details: read-out: GI; summary of the method: as §1
RXF 393 = assay: Growth inhibition of human RXF393 cells at 10 uM after 48 hrs by SRB assay relative to control; details: RXF 393, 48 h, read-out: GI; summary of the method: as §1
SN12C = assay: Growth inhibition of human SN12C cells at 10 uM after 48 hrs by SRB assay relative to control; details: read-out: GI; summary of the method: as §1
TK-10 = assay: Growth inhibition of human TK10 cells at 10 uM after 48 hrs by SRB assay relative to control; details: TK-10, 48 h, read-out: GI; summary of the method: as §2
DU-145 = assay: Growth inhibition of human DU145 cells at 10 uM after 48 hrs by SRB assay relative to control; details: DU-145, 48 h, read-out: GI; summary of the method: as §1
MCF7 = assay: Growth inhibition of human MCF7 cells at 10 uM after 48 hrs by SRB assay relative to control; details: MCF7, 48 h, read-out: GI; summary of the method: as §1
Hs-578T = assay: Growth inhibition of human Hs 578T cells at 10 uM after 48 hrs by SRB assay relative to control; details: read-out: GI; summary of the method: as §1
MDA-MB-468 = assay: Growth inhibition of human MDA-MB-468 cells at 10 uM after 48 hrs by SRB assay relative to control; details: MDA-MB-468, 48 h, read-out: GI; summary of the method: as §1

COc1cc2oc(-c3cccc(NC(=O)c4ccc5c(c4)OCO5)c3)cc(=O)c2c(OC)c1OC was tested, and the inhibition of growth at 10 µM (CCRF-CEM) was 112%, the inhibition of growth at 10 µM (K562) was 82.6% and the inhibition of growth at 10 µM (MOLT-4) was 97.1%. It also gave an inhibition of growth at 10 µM (RPMI-8226) of 154%, an inhibition of growth at 10 µM (SR) of 88.5% and an inhibition of growth at 10 µM (A549) of 48.7%. For the same compound, the inhibition of growth at 10 µM (HOP-62) was 45.6%, the inhibition of growth at 10 µM (NCI-H226) was 34.3% and the inhibition of growth at 10 µM (NCI-H23) was 47.1%. For the same compound, the inhibition of growth at 10 µM (NCI-H460) was 72.8%, the inhibition of growth at 10 µM (NCI-H522) was 63.3% and the inhibition of growth at 10 µM (HCC 2998) was 46.9%. It also gave an inhibition of growth at 10 µM (HCT-15) of 67.9%, an inhibition of growth at 10 µM (KM12) of 48.7% and an inhibition of growth at 10 µM (SW-620) of 36%. The inhibition of growth at 10 µM (SNB-19) was 54.4%, the inhibition of growth at 10 µM (SNB-75) was 32.6% and the inhibition of growth at 10 µM (Malme-3M) was 23.6%. The inhibition of growth at 10 µM (MDA-MB-435) was 46.7%, the inhibition of growth at 10 µM (SK-MEL-28) was 44.9% and the inhibition of growth at 10 µM (SK-MEL-5) was 83.6%. The inhibition of growth at 10 µM (UACC-257) was 22.7%, the inhibition of growth at 10 µM (UACC-62) was 50% and the inhibition of growth at 10 µM (OVCAR-3) was 47%. The inhibition of growth at 10 µM (OVCAR-4) was 41.9%, the inhibition of growth at 10 µM (OVCAR-8) was 53.7% and the inhibition of growth at 10 µM (786-0) was 80.5%. For the same compound, the inhibition of growth at 10 µM (ACHN) was 52.2%, the inhibition of growth at 10 µM (RXF 393) was 53.5% and the inhibition of growth at 10 µM (SN12C) was 57.9%. The inhibition of growth at 10 µM (TK-10) was 38.4%, the inhibition of growth at 10 µM (DU-145) was 47.1% and the inhibition of growth at 10 µM (MCF7) was 56.4%. It also gave an inhibition of growth at 10 µM (Hs-578T) of 54.8% and an inhibition of growth at 10 µM (MDA-MB-468) of 24.5%.
